Reference: ChEMBL document CHEMBL1128440 (J Med Chem, 1995)
Values joined by “and” are separate entries in the source; they are usually repeats but may differ in a detail not shown here. Equal values may be shown once.

What was measured:
Rattus norvegicus [1] = species on record: Rattus norvegicus; test: Tissue biodistribution into estrogen-primed immature female rat uterus/muscle at 1 hr time interval; format: ADME, organism-based; settings: in vivo
Rattus norvegicus [2] = species on record: Rattus norvegicus; test: Tissue biodistribution into estrogen-primed immature female rat muscle at 1 hr time interval; format: ADME, organism-based; settings: in vivo
Procedure, shortened: (§1)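 Immature female Sprague-Dawley rats (25 days old, ≈50 g, five per time point) primed with estradiol, 5 μg sc daily for 2 days in 50% ethanol/sunflower seed oil, used 24 h after the last injection. The 18F-labeled ligand was given iv by tail vein in 10% ethanol/saline. Decapitated at 1 or 3 h; blood and organs weighed and gamma-counted. Reported as %ID/g ± SD, n = 5.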

Rattus norvegicus [3] = species on record: Rattus norvegicus; test: Tissue biodistribution into estrogen-primed immature female rat uterus at 1 hr blocked time interval; format: ADME, organism-based; settings: in vivo; procedure, shortened: as §1
Rattus norvegicus [4] = species on record: Rattus norvegicus; test: Tissue biodistribution into estrogen-primed immature female rat blood at 3 hr time interval; format: ADME, organism-based; settings: in vivo; procedure, shortened: as §1
Rattus norvegicus [5] = species on record: Rattus norvegicus; test: Tissue biodistribution into estrogen-primed immature female rat kidney at 1 hr blocked time interval; format: ADME, organism-based; settings: in vivo; procedure, shortened: as §1
Rattus norvegicus [6] = species on record: Rattus norvegicus; test: Tissue biodistribution into estrogen-primed immature female rat kidney at 3 hr time interval; format: ADME, organism-based; settings: in vivo; procedure, shortened: as §1
Rattus norvegicus [7] = species on record: Rattus norvegicus; test: Tissue biodistribution into estrogen-primed immature female rat fat at 1 hr low time interval; format: ADME, organism-based, Adipose tissue; settings: in vivo; procedure, shortened: as §1
Rattus norvegicus [8] = species on record: Rattus norvegicus; test: Tissue biodistribution into estrogen-primed immature female rat liver at 1 hr low time interval; format: ADME, organism-based; settings: in vivo; procedure, shortened: as §1
Rattus norvegicus [9] = species on record: Rattus norvegicus; test: Tissue biodistribution into estrogen-primed immature female rat uterus/muscle at 1 hr low time interval; format: ADME, organism-based; settings: in vivo; procedure, shortened: as §1
Rattus norvegicus [10] = species on record: Rattus norvegicus; test: Tissue biodistribution into estrogen-primed immature female rat fat at 3 hr time interval; format: ADME, organism-based, Adipose tissue; settings: in vivo; procedure, shortened: as §1
Rattus norvegicus [11] = species on record: Rattus norvegicus; test: Tissue biodistribution into estrogen-primed immature female rat lung at 1 hr time interval; format: ADME, organism-based; settings: in vivo; procedure, shortened: as §1
Rattus norvegicus [12] = species on record: Rattus norvegicus; test: Tissue biodistribution into estrogen-primed immature female rat muscle at 3 hr time interval; format: ADME, organism-based; settings: in vivo; procedure, shortened: as §1
Rattus norvegicus [13] = species on record: Rattus norvegicus; test: Tissue biodistribution into estrogen-primed immature female rat uterus/blood at 1 hr time interval; format: ADME, organism-based; settings: in vivo; procedure, shortened: as §1
Rattus norvegicus [14] = species on record: Rattus norvegicus; test: Tissue biodistribution into estrogen-primed immature female rat fat at 1 hr blocked time interval; format: ADME, organism-based, Adipose tissue; settings: in vivo; procedure, shortened: as §1
[15] = molecular target: T1, Progesterone receptor (Homo sapiens) (UniProt P06401); test: Nonspecific binding affinity against progesterone receptor was estimated relative to compound R5020
T1 sequence (whole entry): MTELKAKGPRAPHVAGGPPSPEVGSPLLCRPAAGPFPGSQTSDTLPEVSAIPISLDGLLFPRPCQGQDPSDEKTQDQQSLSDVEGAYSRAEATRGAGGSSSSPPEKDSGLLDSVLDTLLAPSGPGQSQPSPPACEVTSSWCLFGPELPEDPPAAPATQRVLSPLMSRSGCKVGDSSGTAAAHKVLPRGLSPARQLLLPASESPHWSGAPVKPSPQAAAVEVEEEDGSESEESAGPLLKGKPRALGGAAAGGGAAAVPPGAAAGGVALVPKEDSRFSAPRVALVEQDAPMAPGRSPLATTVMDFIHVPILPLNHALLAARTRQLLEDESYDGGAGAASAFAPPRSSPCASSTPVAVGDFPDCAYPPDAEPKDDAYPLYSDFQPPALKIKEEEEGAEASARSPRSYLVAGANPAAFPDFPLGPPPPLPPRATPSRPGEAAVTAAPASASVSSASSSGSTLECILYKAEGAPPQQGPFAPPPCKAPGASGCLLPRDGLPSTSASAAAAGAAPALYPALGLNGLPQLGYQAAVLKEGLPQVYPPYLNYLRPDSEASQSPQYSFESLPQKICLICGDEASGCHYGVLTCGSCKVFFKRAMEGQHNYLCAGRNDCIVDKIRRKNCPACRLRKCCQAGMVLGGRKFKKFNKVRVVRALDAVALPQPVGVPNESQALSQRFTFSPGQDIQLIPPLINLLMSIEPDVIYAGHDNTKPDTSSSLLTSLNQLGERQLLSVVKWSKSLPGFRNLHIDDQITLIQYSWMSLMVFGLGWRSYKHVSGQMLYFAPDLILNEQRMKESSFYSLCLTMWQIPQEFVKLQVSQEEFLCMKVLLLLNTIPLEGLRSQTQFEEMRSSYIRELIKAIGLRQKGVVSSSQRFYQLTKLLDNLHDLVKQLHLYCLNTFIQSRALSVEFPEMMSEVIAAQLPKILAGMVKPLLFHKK

Rattus norvegicus [16] = species on record: Rattus norvegicus; test: Tissue biodistribution into estrogen-primed immature female rat uterus/muscle at 1 hr blocked time interval; format: ADME, organism-based; settings: in vivo; procedure, shortened: as §1
Rattus norvegicus [17] = species on record: Rattus norvegicus; test: Tissue biodistribution into estrogen-primed immature female rat ovaries at 1 hr low time interval; format: ADME, organism-based, Female gonad; settings: in vivo; procedure, shortened: as §1
Rattus norvegicus [18] = species on record: Rattus norvegicus; test: Tissue biodistribution into estrogen-primed immature female rat liver at 1 hr blocked time interval; format: ADME, organism-based; settings: in vivo; procedure, shortened: as §1
Rattus norvegicus [19] = species on record: Rattus norvegicus; test: Tissue biodistribution into estrogen-primed immature female rat fat at 1 hr time interval; format: ADME, organism-based, Adipose tissue; settings: in vivo; procedure, shortened: as §1
Rattus norvegicus [20] = species on record: Rattus norvegicus; test: Tissue biodistribution into estrogen-primed immature female rat ovaries at 1 hr time interval; format: ADME, organism-based, Female gonad; settings: in vivo; procedure, shortened: as §1
Rattus norvegicus [21] = species on record: Rattus norvegicus; test: Tissue biodistribution into estrogen-primed immature female rat ovaries at 1 hr blocked time interval; format: ADME, organism-based; settings: in vivo; procedure, shortened: as §1
Rattus norvegicus [22] = species on record: Rattus norvegicus; test: Tissue biodistribution into estrogen-primed immature female rat ovaries at 3 hr time interval; format: ADME, organism-based, Female gonad; settings: in vivo; procedure, shortened: as §1
Rattus norvegicus [23] = species on record: Rattus norvegicus; test: Tissue biodistribution into estrogen-primed immature female rat muscle at 1 hr blocked time interval; format: ADME, organism-based; settings: in vivo; procedure, shortened: as §1
Rattus norvegicus [24] = species on record: Rattus norvegicus; test: Tissue biodistribution into estrogen-primed immature female rat blood at 1 hr low time interval; format: ADME, organism-based; settings: in vivo; procedure, shortened: as §1
Rattus norvegicus [25] = species on record: Rattus norvegicus; test: Tissue biodistribution into estrogen-primed immature female rat kidney at 1 hr time interval; format: ADME, organism-based; settings: in vivo; procedure, shortened: as §1
Rattus norvegicus [26] = species on record: Rattus norvegicus; test: Tissue biodistribution into estrogen-primed immature female rat uterus at 1 hr time interval; format: ADME, organism-based; settings: in vivo; procedure, shortened: as §1

With `C[C@]12CCC3C(CCC4=CC(=O)CC[C@@H]43)C1C[C@H]1OC(c3ccco3)O[C@]12C(=O)CF` (stereo partly specified) the “Uterus to muscle uptake ratio” value (Rattus norvegicus [1]) was 11.63%, the Injected dose/g (Rattus norvegicus [2]) was 0.59% and the Injected dose/g (Rattus norvegicus [3]) was 1.68%. It also gave an Injected dose/g (Rattus norvegicus [4]) of 0.19%, an Injected dose/g (Rattus norvegicus [5]) of 1.72% and an Injected dose/g (Rattus norvegicus [6]) of 0.73%. It also gave an Injected dose/g (Rattus norvegicus [7]) of 2.15%, an Injected dose/g (Rattus norvegicus [8]) of 1.81% and an Injected dose/g (Rattus norvegicus [9]) of 12.85%. It also gave an Injected dose/g (Rattus norvegicus [10]) of 2.36%, an Injected dose/g (Rattus norvegicus [11]) of 2.38% and an Injected dose/g (Rattus norvegicus [12]) of 0.26%. The “Uterus to blood concentration ratio” value (Rattus norvegicus [13]) was 18.18%, the Injected dose/g (Rattus norvegicus [14]) was 2.4% and the NSB [15] was 0.83 and 1.06. The uterus/muscle ratio (Rattus norvegicus [16]) was 2.34, the Injected dose/g (Rattus norvegicus [17]) was 2.13% and the Injected dose/g (Rattus norvegicus [18]) was 2.49%. It also gave an Injected dose/g (Rattus norvegicus [19]) of 2.16%, an Injected dose/g (Rattus norvegicus [20]) of 2.76% and an Injected dose/g (Rattus norvegicus [21]) of 1.65%. The Injected dose/g (Rattus norvegicus [22]) was 2.62%, the Injected dose/g (Rattus norvegicus [23]) was 0.71% and the Injected dose/g (Rattus norvegicus [24]) was 0.35%. It also gave an Injected dose/g (Rattus norvegicus [25]) of 1.66% and an Injected dose/g (Rattus norvegicus [26]) of 6.8%.
